Assay results taken from ChEMBL document CHEMBL1149630, “Damipipecolin and damituricin, novel bioactive bromopyrrole alkaloids from the Mediterranean sponge Axinella damicornis” (2007).
Active and inactive are the calls of the source. No cut-off for these calls is given here.

Experiments:
[1] = Effect on 5-HT/CaCl2 induced increase in intracellular calcium level in rat primary neuronal cells pretreated for 5 mins at 1 ug/ml after 20 mins in relative to control; assay type: functional, Primary neuron
Summary of the method: (§1)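 Rat cortical neurons from E17–18 Wistar embryos were grown serum-free on poly-L-lysine glass. They were loaded with 4 μM fura-2-AM for 1 h at 37 °C. Cells were preincubated 5 min with compound (0.01–10 µg/ml) in Ca/Mg-free Locke's, pH 7.4. 200 µM 5-HT plus 2.5 mM CaCl2 was added at 10 min. The 340/380 ratio increase was imaged over 20 min as % of DMSO/water control, ±SD of 3–5 experiments, ~90 cells each.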

Primary neuron [2] = experiment: Effect on 5-HT/CaCl2 induced increase in intracellular calcium level in rat primary neuronal cells pretreated for 5 mins at 0.1 ug/ml after 10 mins; assay type: functional, cell-based
Primary neuron [3] = experiment: Effect on 5-HT/CaCl2 induced increase in intracellular calcium level in rat primary neuronal cells pretreated for 5 mins at 10 ug/ml after 20 mins in relative to control; assay type: functional, cell-based; summary of the method: as §1
[4] = Effect on 5-HT/CaCl2 induced increase in intracellular calcium level in rat primary neuronal cells pretreated for 5 mins at 0.1 ug/ml after 20 mins in relative to control; assay type: functional, Primary neuron; summary of the method: as §1
Primary neuron [5] = experiment: Effect on 5-HT/CaCl2 induced increase in intracellular calcium level in rat primary neuronal cells pretreated for 5 mins at 3 ug/ml after 20 mins in relative to control; assay type: functional, cell-based; summary of the method: as §1
Suberites domuncula [6] = experiment: Effect on 5-HT/CaCl2 induced increase in intracellular calcium level in Suberites domunculas sponge cell pretreated for 5 mins at 0.1 ug/ml in relative to control
Neuron [7] = experiment: Effect on L-glutamic acid/CaCl2 induced increase in intracellular calcium level in rat neuronal cells pretreated for 5 mins at 0.1 ug/ml after 20 mins in relative to control; assay type: functional
Summary of the method: (§2)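 Rat cortical neurons were loaded with 4 μM fura-2-AM, then preincubated 5 min with 0.1, 1 or 10 µg/ml compound in Ca/Mg-free Locke's, pH 7.4. 200 µM L-glutamic acid plus 2.5 mM CaCl2 was added at 10 min. The 340/380 nm ratio increase was recorded over 20 min and expressed as % of vehicle control.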

PC-12 [8] = experiment: Cytotoxicity against PC12 cells at 10 ug/ml after 72 hrs by MTT assay; assay type: functional, cell-based
Summary of the method: (§3)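 Cells exposed 72 h to a range of concentrations; viability by MTT colorimetric read at 595 nm after overnight incubation at 37 °C. PC12 grown in DMEM/10% FCS/5% horse serum; HeLa and L5178y in RPMI 1640/10% FCS; all at 37 °C, 5% CO2.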

Suberites domuncula [9] = experiment: Effect on 5-HT/CaCl2 induced increase in intracellular calcium level in Suberites domunculas sponge cell pretreated for 5 mins at 1 ug/ml in relative to control
HeLa = experiment: Cytotoxicity against HeLa cells at 10 ug/ml after 72 hrs by MTT assay; assay type: functional, cell-based; conditions: Homo sapiens; summary of the method: as §3
[10] = Effect on 5-HT/CaCl2 induced increase in intracellular calcium level in rat primary neuronal cells pretreated for 5 mins at 0.03 ug/ml after 20 mins in relative to control; assay type: functional, Primary neuron; summary of the method: as §1
Neuron [11] = experiment: Effect on L-glutamic acid/CaCl2 induced increase in intracellular calcium level in rat neuronal cells pretreated for 5 mins at 10 ug/ml after 20 mins in relative to control; assay type: functional; summary of the method: as §2
Neuron [12] = experiment: Effect on NMDA/CaCl2 induced increase in intracellular calcium level in rat neuronal cells pretreated for 5 mins at 1 ug/ml after 20 mins in relative to control; assay type: functional
Summary of the method: (§4)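 Rat cortical neurons were fura-2-loaded (4 μM, 1 h, 37 °C) and preincubated 5 min with 0.1, 1 or 10 µg/ml compound in Ca/Mg-free Locke's, pH 7.4. They were stimulated at 10 min with 200 µM NMDA plus 2.5 mM CaCl2. The fura-2 340/380 ratio change was followed for 20 min and set relative to the vehicle control (100%).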

L5178Y = experiment: Cytotoxicity against L5178y cells at 10 ug/ml after 72 hrs by MTT assay; assay type: functional, cell-based; summary of the method: as §3
Neuron [13] = experiment: Effect on L-glutamic acid/CaCl2 induced increase in intracellular calcium level in rat neuronal cells pretreated for 5 mins at 1 ug/ml after 20 mins in relative to control; assay type: functional; summary of the method: as §2
[14] = Effect on 5-HT/CaCl2 induced increase in intracellular calcium level in rat primary neuronal cells pretreated for 5 mins at 0.3 ug/ml after 20 mins in relative to control; assay type: functional, Primary neuron; summary of the method: as §1
Neuron [15] = experiment: Effect on NMDA/CaCl2 induced increase in intracellular calcium level in rat neuronal cells pretreated for 5 mins at 0.1 ug/ml after 20 mins in relative to control; assay type: functional; summary of the method: as §4
Primary neuron [16] = experiment: Effect on 5-HT/CaCl2 induced increase in intracellular calcium level in rat primary neuronal cells pretreated for 5 mins at 0.01 ug/ml after 20 mins in relative to control; assay type: functional, cell-based; summary of the method: as §1
Neuron [17] = experiment: Effect on NMDA/CaCl2 induced increase in intracellular calcium level in rat neuronal cells pretreated for 5 mins at 10 ug/ml after 20 mins in relative to control; assay type: functional; summary of the method: as §4
HEK293 = experiment: Effect on 5-HT/CaCl2 induced increase in intracellular calcium level in HEK cells pretreated for 5 mins at 1 ug/ml after 20 mins in relative to control; assay type: functional, cell-based; conditions: Homo sapiens
Summary of the method: (§5)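 Cells on poly-L-lysine coverglass, loaded with 10 μM fura-2-AM (1 h, 37 °C), washed, held 1 h. In Ca2+/Mg2+-free Locke's solution pH 7.4, 1 μg/ml compound added for 5 min, then 200 μM 5-HT plus 2.5 mM CaCl2 at 10 min. 340/380 nm ratio recorded ≥20 min; rise vs 0.1% DMSO or water control set to 100%; three independent experiments, mean ± SD.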

PC-12 [18] = experiment: Effect on 5-HT/CaCl2 induced increase in intracellular calcium level in PC12 cells pretreated for 5 mins at 1 ug/ml after 20 mins in relative to control; assay type: functional; summary of the method: as §5

For O=C(O[C@@H]1CCN[C@@H](C(=O)O)C1)c1cc(Br)c[nH]1 [DAMIPIPECOLIN], the Activity [1] was 38%, the Activity (Primary neuron [2]) was “Active” and the Activity (Primary neuron [3]) was “inactive”. For the same molecule, the Activity [4] was 11.2%, the Activity (Primary neuron [5]) was “inactive” and the Activity (Suberites domuncula [6]) was “inactive”. The Activity (Neuron [7]) was 83.3%, the Activity (PC-12 [8]) was “Not toxic” and the Activity (Suberites domuncula [9]) was “inactive”. For the same molecule, the Activity (HeLa) was “Not toxic”, the Activity [10] was 71.6% and the Activity (Neuron [11]) was 96.6%. The Activity (Neuron [12]) was 70.4%, the Activity (L5178Y) was “Not toxic” and the Activity (Neuron [13]) was 90.5%. The Activity [14] was 29.7%, the Activity (Neuron [15]) was 114.1% and the Activity (Primary neuron [16]) was “inactive”. The Activity (Neuron [17]) was 105.9%.
In the case of C[N+]1(C)C[C@H](OC(=O)c2cc(Br)c[nH]2)C[C@@H]1C(=O)[O-] [DAMITURICIN], the Activity (PC-12 [8]) is reported as “Not toxic”, the Activity (HEK293) is reported as “inactive” and the Activity (HeLa) is reported as “Not toxic”. The Activity (PC-12 [18]) was 43.8% and the Activity (L5178Y) was “Not toxic”.
